What was measured:
[1] = system: Vesicular stomatitis Indiana virus; test: Antiviral activity against clinical isolate Vesicular stomatitis Indiana virus infected in african green monkey Vero 76 cells assessed as reduction of virus-induced plaque formation after 2 days using crystal violet staining; format: functional, organism-based; conditions: 48 h
CCRF-SB = test: Cytotoxicity against human CCRF-SB cells after 96 hrs by MTT assay; format: functional
Summary of the method: (§1)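 Cells were seeded at 1×10^5 cells/mL: leukaemia/lymphoma lines in RPMI-1640, solid tumour and fibroblast lines in specific media, all with 10% FCS. Serial compound dilutions were applied for 96 h at 37 °C, 5% CO2, under conditions allowing controls at least three rounds of multiplication. Viability was read by MTT. CC50 by linear regression. Mean of three determinations.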

Reovirus sp. = test: Antiviral activity against Reovirus type-1 3651 infected in hamster BHK21 cells assessed as inhibition of virus-induced cytopathogenicity after 3 to 4 days by MTT assay; format: functional, organism-based; conditions: Reovirus sp., 3651, BHK-21
Summary of the method: (§2)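 Host cells were seeded in 96-well plates at 3×10^4 cells/well (MDBK) or 5×10^4 cells/well (BHK-21) and grown to confluent monolayers overnight. They were infected at m.o.i. 0.01 in maintenance MEM with 0.5% inactivated FBS. Serial compound dilutions were added after 1 h. Viability was read by MTT after 3–4 days at 37 °C. EC50 was taken by linear regression against untreated controls. Mean of three determinations.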

[2] = Cytotoxicity against human GS4.1 cells; format: cell-based
Summary of the method: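 Huh-7 cells carrying HCV genotype 1b subgenomic replicon, grown in D-MEM/10% FBS with 0.5 mg/mL G418. Seeded at 7.5×10^3 cells/well with two-fold serial dilutions (top 75 μM), incubated 72 h at 37 °C. Viability by MTS-type Cell Titer 96 Aqueous One reagent; CC50 from % cytotoxicity versus concentration curves.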

[3] = Inhibition of Bovine viral diarrhea virus 1-NADL recombinant NS5B Cdelta 21 RNA dependent RNA polymerase expressed in Escherichia coli (DE3) using GTP as substrate preincubated for 30 mins before substrate addition measured after 120 mins by fluorescence assay
[4] = Cytotoxicity against MDBK cells after 48 to 96 hrs by MTT assay; format: cell-based, Bos taurus; conditions: cattle
Summary of the method: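 MDBK seeded at 6×10^5 and BHK at 1×10^6 cells/mL in MEM-Earle's with L-glutamine, 1 mM pyruvate, kanamycin, plus 10% horse serum (MDBK) or 10% FBS (BHK). Cells were grown at 37 °C, 5% CO2 with serial compound dilutions (DMSO stocks diluted in medium). Viability by MTT after 48–96 h. CC50 was taken by linear regression versus untreated controls; three independent determinations.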

[5] = Cytotoxicity against human MT4 cells after 96 hrs by MTT assay; format: cell-based
Summary of the method: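 Exponentially growing MT-4 cells seeded at 1×10^5 cells/mL in RPMI-1640 with 10% FBS, penicillin and streptomycin. Incubated with serial compound dilutions at 37 °C, 5% CO2 for 96 h; viability by MTT. CC50 by linear regression relative to untreated controls; mean of three independent determinations.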

Yellow fever virus = test: Antiviral activity against Yellow fever virus 17D Stamaril Pasteur J07B01 infected in hamster BHK21 cells assessed as inhibition of virus-induced cytopathogenicity after 3 to 4 days by MTT assay; format: functional, cell-based; conditions: Stamaril Pasteur J07B01, BHK-21; summary of the method: as §2
SK-MES-1 = test: Cytotoxicity against human SKMES1 cells after 96 hrs by MTT assay; format: functional; conditions: SK-MES-1, 96 h; summary of the method: as §1
Human orthopneumovirus = test: Antiviral activity against Human respiratory syncytial virus A2 infected in african green monkey Vero 76 cells assessed as reduction of virus-induced plaque formation after 5 days using crystal violet staining; format: functional, organism-based; conditions: 120 h

SMILES: O=[N+]([O-])c1ccc(-c2nc3cc4cccnc4c(Cl)c3[nH]2)cc1
- EC50 [1]: > 100 µM
- CC50 (CCRF-SB): > 100 µM
- EC50 (Reovirus sp.): > 100 µM
- CC50 [2]: 12 µM
- IC50 [3]: 0.06 µM
- CC50 [4]: > 100 µM
- CC50 at 96 h [5]: > 100 µM
- EC50 (Yellow fever virus): > 100 µM
- CC50 (SK-MES-1): > 100 µM
- EC50 (Human orthopneumovirus): > 100 µM

Source: ChEMBL document CHEMBL1938334, “Quinoline tricyclic derivatives. Design, synthesis and evaluation of the antiviral activity of three new classes of RNA-dependent RNA polymerase inhibitors” (Bioorg Med Chem, 2011)
